Activity calls are given as the source filed them. No cut-off for these calls is given here.

The term IC50 denotes the concentration needed to halve the response being measured.

The subject of one series is SW480. As to the kind of experiment: Cytotoxicity against COX-2 negative human SW480 cells assessed as growth inhibition by CellTiter-96 AQueous assay. Type of series: functional, cell-based.
Series [1] has as its target T1, Prostaglandin G/H synthase 2 (Homo sapiens, UniProt P35354).
T1 sequence (P35354 whole entry): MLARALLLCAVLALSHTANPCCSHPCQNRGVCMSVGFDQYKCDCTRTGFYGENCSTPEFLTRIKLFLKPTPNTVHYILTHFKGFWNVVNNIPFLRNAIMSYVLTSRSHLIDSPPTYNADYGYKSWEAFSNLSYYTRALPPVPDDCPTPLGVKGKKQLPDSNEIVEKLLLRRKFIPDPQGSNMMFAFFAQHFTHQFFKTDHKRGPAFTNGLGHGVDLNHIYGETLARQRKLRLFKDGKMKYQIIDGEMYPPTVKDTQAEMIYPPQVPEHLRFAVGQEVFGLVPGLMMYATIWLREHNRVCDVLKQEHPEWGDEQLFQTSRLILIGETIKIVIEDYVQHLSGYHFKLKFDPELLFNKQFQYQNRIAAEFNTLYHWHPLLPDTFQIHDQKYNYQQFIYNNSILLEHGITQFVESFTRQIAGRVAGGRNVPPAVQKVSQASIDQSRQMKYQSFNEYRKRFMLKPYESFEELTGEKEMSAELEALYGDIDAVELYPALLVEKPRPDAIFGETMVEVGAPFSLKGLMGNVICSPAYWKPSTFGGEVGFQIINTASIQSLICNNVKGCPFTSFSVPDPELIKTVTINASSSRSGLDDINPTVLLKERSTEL
As to the kind of experiment: Inhibition of COX-2 (unknown origin) by ELISA. On the technique in general: An ELISA detects its analyte on a solid surface through an enzyme-linked reagent.

Series [2] deals with HT-29. Nature of the series: Downregulation of hyaluronan-induced CD44v6 m-RNA expression in human HT-29 cells transfected with Has2cDNA at 5 uM after 24 hrs by qRT-PCR analysis. The series is classed as functional, cell-based. In short, it runs like this: (§1)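 HT29 cells were transiently transfected with Has2 cDNA alone, or with Has2 cDNA followed by CD44v6 shRNA. They were grown 72 h, then treated for 24 h. CD44v6 mRNA was quantified by qRT-PCR in three independent experiments, each with triplicate samples.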
On the technique in general: Quantitative PCR measures a nucleic acid by following its amplification.

Series [3] is described as follows: Ratio of IC50 for COX-2 positive human HCA-7 cells to IC50 for COX-2 positive human HCA-7 cells transfected with CD44v6shRNA. The series is classed as functional.
The target in series [4] is T2, Prostaglandin G/H synthase 1 (Ovis aries, UniProt P05979).
T2 sequence (P05979 whole entry): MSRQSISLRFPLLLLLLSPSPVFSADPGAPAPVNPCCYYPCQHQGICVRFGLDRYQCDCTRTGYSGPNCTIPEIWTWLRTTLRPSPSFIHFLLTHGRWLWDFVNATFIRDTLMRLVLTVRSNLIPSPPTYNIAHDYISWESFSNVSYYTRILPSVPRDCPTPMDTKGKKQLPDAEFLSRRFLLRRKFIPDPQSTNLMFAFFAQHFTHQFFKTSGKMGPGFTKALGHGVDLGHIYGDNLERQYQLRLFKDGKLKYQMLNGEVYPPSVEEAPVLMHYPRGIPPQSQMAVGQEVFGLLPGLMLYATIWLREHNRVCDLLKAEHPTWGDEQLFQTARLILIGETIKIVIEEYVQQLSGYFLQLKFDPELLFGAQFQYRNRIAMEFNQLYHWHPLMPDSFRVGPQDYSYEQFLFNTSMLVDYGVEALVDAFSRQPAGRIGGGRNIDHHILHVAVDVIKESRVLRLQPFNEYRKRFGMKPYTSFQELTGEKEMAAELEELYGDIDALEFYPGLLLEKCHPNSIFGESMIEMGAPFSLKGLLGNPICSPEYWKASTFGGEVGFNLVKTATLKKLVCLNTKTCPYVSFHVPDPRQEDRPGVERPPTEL
As to the kind of experiment: Inhibition of ram seminal vesicle COX-1 assessed as conversion of arachidonic acid to PGH2. In a few lines: (§2)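 Assays used enzyme immobilized in ELISA plates, with activity read by ELISA. IC50 values are given in µM.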

In series [5] the test system is HT-29. As to the kind of experiment: Cytotoxicity against COX-2 positive human HT-29 cells transfected with CD44v6shRNA assessed as growth inhibition after 48 hrs by MTT assay. Type of series: functional, cell-based. Particulars: HT-29, 48 h. For orientation: Formazan colour is commonly taken as a measure of viable cells.
Series [6] is described as follows: Downregulation of hyaluronan-induced CD44v6 protein expression in human HCA-7 cells transfected with Has2cDNA at 5 uM after 24 hrs by Western blotting analysis. The series is classed as functional, cell-based. In a few lines: (§3)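 HCA7 cells were transiently transfected with Has2 cDNA, grown 72 h, then treated for 24 h. Western blots were probed for CD44v6, COX-1, COX-2 and 5-LOX, with longer exposures used to show COX-2 and 5-LOX. The same blot was reprobed for β-tubulin as a loading control.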

In series [7] the test system is HCA-7. As to the kind of experiment: Cytotoxicity against human HCA-7 cells expressing COX-2, 5-LOX, CD44v6 assessed as growth inhibition after 24 hrs by MTT assay. Type of series: functional, cell-based. In short, it runs like this:
(§4)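 HCA7 and HIEC6 cells were exposed to a range of test concentrations for 24 h. Cytotoxicity was read by MTT assay and expressed as percent growth inhibition, with untreated cells set to 0% inhibition.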

Series [8] relates to HCA-7. As to the kind of experiment: Inhibition of hyaluronan-induced CD44v6 in human HCA-7 cells transfected with Has2cDNA assessed as downregulation of 5-LOX protein expression at 5 uM after 24 hrs by Western blotting analysis. Type of series: cell-based. In short, it runs like this:
as §3

Series [9] concerns HT-29. As to the kind of experiment: Ratio of IC50 for COX-2 positive human HT-29 cells to IC50 for COX-2 positive human HT-29 cells transfected with CD44v6shRNA. The series is classed as functional.
Series [10] concerns the target T3, Polyunsaturated fatty acid 5-lipoxygenase (Homo sapiens, UniProt P09917).
T3 sequence (P09917 whole entry): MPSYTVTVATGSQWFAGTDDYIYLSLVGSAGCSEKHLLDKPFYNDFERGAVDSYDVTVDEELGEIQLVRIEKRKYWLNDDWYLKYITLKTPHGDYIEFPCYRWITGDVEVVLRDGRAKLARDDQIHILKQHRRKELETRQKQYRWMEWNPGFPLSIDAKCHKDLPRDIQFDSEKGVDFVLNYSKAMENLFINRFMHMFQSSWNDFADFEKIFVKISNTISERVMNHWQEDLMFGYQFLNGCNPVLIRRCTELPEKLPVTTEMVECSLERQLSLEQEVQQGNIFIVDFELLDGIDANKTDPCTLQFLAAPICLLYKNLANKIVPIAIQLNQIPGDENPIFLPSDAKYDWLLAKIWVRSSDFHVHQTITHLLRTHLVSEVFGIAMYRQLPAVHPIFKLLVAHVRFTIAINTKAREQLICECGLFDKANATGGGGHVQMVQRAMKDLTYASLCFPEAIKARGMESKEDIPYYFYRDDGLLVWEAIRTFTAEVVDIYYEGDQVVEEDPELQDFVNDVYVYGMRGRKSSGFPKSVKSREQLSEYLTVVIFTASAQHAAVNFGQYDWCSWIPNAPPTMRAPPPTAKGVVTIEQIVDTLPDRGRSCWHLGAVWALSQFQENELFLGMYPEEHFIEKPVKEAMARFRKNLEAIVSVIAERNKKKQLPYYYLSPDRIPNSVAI
Nature of the series: Inhibition of 5-LOX (unknown origin) by ELISA. In short, it runs like this: as §2

Series [11] in a line: Cytotoxicity against COX-2 positive human HCA-7 cells assessed as growth inhibition by CellTiter-96 AQueous assay. The series is classed as functional, cell-based.
Series [12] has as its system HCA-7. Nature of the series: Inhibition of hyaluronan-induced CD44v6 in human HCA-7 cells transfected with Has2cDNA assessed as downregulation of COX-1 protein expression at 5 uM after 24 hrs by Western blotting analysis. Type of series: cell-based. In short, it runs like this: as §3
In series [13] the test system is HCA-7. Nature of the series: Inhibition of hyaluronan-induced CD44v6 in human HCA-7 cells transfected with Has2cDNA assessed as downregulation of COX-2 protein expression at 5 uM after 24 hrs by Western blotting analysis. The series is classed as cell-based. In a few lines: as §3
A short description of series [14]: Cytotoxicity against COX-2 positive human HCA-7 cells transfected with CD44v6shRNA assessed as growth inhibition after 48 hrs by MTT assay. The series is classed as functional, cell-based. Particulars: HCA-7, 48 h.
The test system of series [15] is HT-29. As to the kind of experiment: Downregulation of hyaluronan-induced CD44v6 m-RNA expression in human HT-29 cells transfected with Has2cDNA and CD44v6shRNA at 5 uM after 24 hrs by qRT-PCR analysis. The series is classed as functional, cell-based. In short, it runs like this:
as §1

The subject of series [16] is HT-29. As to the kind of experiment: Cytotoxicity against COX-2 positive human HT-29 cells assessed as growth inhibition by CellTiter-96 AQueous assay. The series is classed as functional, cell-based.
The nature of series [17]: Cytotoxicity against COX-2, LOX, CD44v6-deficient HIEC6 cells assessed as growth inhibition after 24 hrs by MTT assay. Particulars: human, hiec6, 24 h. Type of series: cell-based. In short, it runs like this:
as §4

Series [18] is described as follows: Cytotoxicity against COX-2 positive mouse APC10.1 cells transfected with CD44v6shRNA overexpressing HAS-2 assessed as growth inhibition after 48 hrs by MTT assay. Type of series: functional, cell-based.
Series [19] in a line: Ratio of IC50 for COX-2 positive mouse APC10.1 cells overexpressing HAS-2 to IC50 for COX-2 positive mouse APC10.1 cells transfected with CD44v6shRNA overexpressing HAS-2. Type of series: functional.
The nature of series [20]: Cytotoxicity against COX-2 positive mouse APC10.1 cells overexpressing HAS-2 assessed as growth inhibition by CellTiter-96 AQueous assay. The series is classed as functional, cell-based.

`CC(C)(C)c1cc(/C=N/NC(=O)c2ccccc2O)c(O)c(C(C)(C)C)c1`: the IC50 in the series with SW480 is 15.5 µM; in series [1] it was 5.13 µM; in [4], 44.6 µM; with HT-29 [5], 0.09 µM; in series [10], 8 µM; in series [11], 1.6 µM. Further, the IC50 was 0.078 µM in series [14], 1.8 µM with HT-29 [16], 0.15 µM in series [18] and 5.6 µM in series [20]. In addition, the result (with HT-29 [2]; in series [6]; in the series with HCA-7 [8]; in the series with HCA-7 [12]; in the series with HCA-7 [13]; in the series with HT-29 [15]) was Active. For the same molecule, the “Ratio IC50” value in series [3] turned out to be 21; in the series with HT-29 [9], 20; in [19], 37.3. In addition, the “growth inhibition (GI)” value in the series on HCA-7 [7] is “Active”. In series [17], the Activity result was “Non-toxic”.

For the origin of these results see ChEMBL document CHEMBL3098067, “Novel di-tertiary-butyl phenylhydrazones as dual cyclooxygenase-2/5-lipoxygenase inhibitors: synthesis, COX/LOX inhibition, molecular modeling, and insights into their cytotoxicities” (Bioorg Med Chem Lett, 2014).
